Source: ChEMBL document CHEMBL3392955, “Thiol-derivatized minihepcidins retain biological activity” (Bioorg Med Chem Lett, 2015)
Activity calls are given as the source filed them. The rule behind the calls is not given here.

How the values were obtained:
Ferroportin = target: T1, Ferroportin (Homo sapiens, UniProt Q9NP59); test: Induction of human ferroportin degradation expressed in HEK293 cells after 24 hrs by flow cytometry; assay type: cell-based
T1 sequence (Q9NP59 whole entry): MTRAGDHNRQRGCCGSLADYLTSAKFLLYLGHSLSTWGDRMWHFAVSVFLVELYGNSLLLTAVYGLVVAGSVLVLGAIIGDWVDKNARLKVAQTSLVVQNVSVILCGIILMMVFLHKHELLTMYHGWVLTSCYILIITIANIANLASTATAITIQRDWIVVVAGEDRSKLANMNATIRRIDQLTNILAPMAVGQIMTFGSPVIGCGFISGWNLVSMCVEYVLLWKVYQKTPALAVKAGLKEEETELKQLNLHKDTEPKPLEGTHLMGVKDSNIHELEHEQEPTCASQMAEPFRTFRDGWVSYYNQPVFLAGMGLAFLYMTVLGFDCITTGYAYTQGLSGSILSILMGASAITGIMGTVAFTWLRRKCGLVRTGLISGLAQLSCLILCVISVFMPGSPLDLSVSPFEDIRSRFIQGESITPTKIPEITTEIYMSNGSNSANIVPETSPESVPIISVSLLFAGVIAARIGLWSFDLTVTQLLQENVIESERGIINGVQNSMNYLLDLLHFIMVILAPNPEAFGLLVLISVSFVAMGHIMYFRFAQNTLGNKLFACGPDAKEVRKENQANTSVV
Procedure, shortened: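 HEK293:TREX-Fpn-GFP cells (human ferroportin-GFP under a doxycycline-inducible promoter) plated on poly-D-lysine with 20 μM FAC. Fpn induced with 500 ng/mL doxycycline for 24 h, then washed off. Peptide exposure 24 h. Green fluorescence read by flow cytometry, gated against uninduced cells; induced untreated cells are the positive control.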

Mus musculus [1] = test: Induction of human ferroportin degradationin C57BL/6 mouse assessed as decrease in serum iron at 50 to 100 nmol, ip measured after 48 hrs by colorimetric assay; assay type: functional, organism-based
Procedure, shortened: (§1)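 Mice dosed intraperitoneally with 50 or 100 nmoles peptide in 100 μL PBS; controls received 100 μL PBS. Killed at 6, 24 or 48 h. Serum from cardiac-puncture blood. Iron measured by microplate colorimetric assay on 50 μL serum. Result is % decrease versus mean serum iron of PBS-injected mice.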

Mus musculus [2] = test: Induction of human ferroportin degradationin C57BL/6 mouse assessed as decrease in serum iron at 50 to 100 nmol, ip measured after 6 to 24 hrs by colorimetric assay; assay type: functional, organism-based; procedure, shortened: as §1
[3] = Stability of the compound in DMSO at room temperature after 30 days by LC/MS/MS analysis; assay type: physicochemical; settings: read-out: Stability
Procedure, shortened: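 Compound kept as a 10 mM DMSO solution at room temperature for 30 days. Remaining intact compound (decomposition or sulfide oxidation) measured by LC/MS/MS.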

SMILES	EC50 (Ferroportin)	other results
CCCCCCCCCCCCCCCCNC(=O)CN(CC(N)=O)C(=O)CCCCCNC(=O)[C@H](Cc1ccccc1)NC(=O)[C@H](CCCNC(=N)N)NC(=O)[C@H](CS/C(=C\C(N)=O)C(N)=O)NC(=O)[C@H](CCCNC(=N)N)NC(=O)C[C@@H]1CCCN1C(=O)[C@@H](NC(=O)[C@H](Cc1cnc[nH]1)NC(=O)[C@@H](NC(=O)CNC(=O)CO)[C@@H](C)O)C(c1ccccc1)c1ccccc1	0.0084 µM	–
CCCCCCCCCCCCCCCCNC(=O)CN(CC(N)=O)C(=O)CCCCCNC(=O)[C@H](Cc1ccccc1)NC(=O)[C@H](CCCNC(=N)N)NC(=O)[C@H](CS/C(=C\C(=O)OCC)C(=O)OCC)NC(=O)[C@H](CCCNC(=N)N)NC(=O)C[C@@H]1CCCN1C(=O)[C@@H](NC(=O)[C@H](Cc1cnc[nH]1)NC(=O)[C@@H](NC(=O)CNC(=O)CO)[C@@H](C)O)C(c1ccccc1)c1ccccc1	0.0104 µM	–
CCCCCCCCCCCCCCCCNC(=O)CN(CC(N)=O)C(=O)CCCCCNC(=O)[C@H](Cc1ccccc1)NC(=O)[C@H](CCCNC(=N)N)NC(=O)[C@H](CS/C(=C\S(=O)(=O)C(C)(C)C)S(=O)(=O)C(C)(C)C)NC(=O)[C@H](CCCNC(=N)N)NC(=O)C[C@@H]1CCCN1C(=O)[C@@H](NC(=O)[C@H](Cc1cnc[nH]1)NC(=O)[C@@H](NC(=O)CNC(=O)CO)[C@@H](C)O)C(c1ccccc1)c1ccccc1	0.01 µM	–
CCCCCCCCCCCCCCCCNC(=O)CN(CC(N)=O)C(=O)CCCCCNC(=O)[C@H](Cc1ccccc1)NC(=O)[C@H](CCCNC(=N)N)NC(=O)[C@H](CS/C(=C\C(=O)OC(C)(C)C)C(=O)OC(C)(C)C)NC(=O)[C@H](CCCNC(=N)N)NC(=O)C[C@@H]1CCCN1C(=O)[C@@H](NC(=O)[C@H](Cc1cnc[nH]1)NC(=O)[C@@H](NC(=O)CNC(=O)CO)[C@@H](C)O)C(c1ccccc1)c1ccccc1	0.0063 µM	–
CCCCCCCCCCCCCCCCNC(=O)CN(CC(N)=O)C(=O)CCCCCNC(=O)[C@H](Cc1ccccc1)NC(=O)[C@H](CCCNC(=N)N)NC(=O)[C@H](CS/C=C\C(=O)O)NC(=O)[C@H](CCCNC(=N)N)NC(=O)C[C@@H]1CCCN1C(=O)[C@@H](NC(=O)[C@H](Cc1cnc[nH]1)NC(=O)[C@@H](NC(=O)CNC(=O)CO)[C@@H](C)O)C(c1ccccc1)c1ccccc1	0.218 µM	–
CCCCCCCCCCCCCCCCNC(=O)CN(CC(N)=O)C(=O)CCCCCNC(=O)[C@H](Cc1ccccc1)NC(=O)[C@H](CCCNC(=N)N)NC(=O)[C@H](CS/C(=C\P(=O)(OCC)OCC)P(=O)(OCC)OCC)NC(=O)[C@H](CCCNC(=N)N)NC(=O)C[C@@H]1CCCN1C(=O)[C@@H](NC(=O)[C@H](Cc1cnc[nH]1)NC(=O)[C@@H](NC(=O)CNC(=O)CO)[C@@H](C)O)C(c1ccccc1)c1ccccc1	0.0011 µM	Activity (Mus musculus [1]): inactive; Activity (Mus musculus [2]): Active; remaining at 720 h [3]: 99.5%
CCCCCCCCCCCCCCCCNC(=O)CN(CC(N)=O)C(=O)CCCCCNC(=O)[C@H](Cc1ccccc1)NC(=O)[C@H](CCCNC(=N)N)NC(=O)[C@H](CS/C(=C\S(N)(=O)=O)c1ccccc1)NC(=O)[C@H](CCCNC(=N)N)NC(=O)C[C@@H]1CCCN1C(=O)[C@@H](NC(=O)[C@H](Cc1cnc[nH]1)NC(=O)[C@@H](NC(=O)CNC(=O)CO)[C@@H](C)O)C(c1ccccc1)c1ccccc1	0.034 µM	–
CCCCCCCCCCCCCCCCNC(=O)CN(CC(N)=O)C(=O)CCCCCNC(=O)[C@H](Cc1ccccc1)NC(=O)[C@H](CCCNC(=N)N)NC(=O)[C@H](CS/C(=C\C(=O)OC)C(=O)OC)NC(=O)[C@H](CCCNC(=N)N)NC(=O)C[C@@H]1CCCN1C(=O)[C@@H](NC(=O)[C@H](Cc1cnc[nH]1)NC(=O)[C@@H](NC(=O)CNC(=O)CO)[C@@H](C)O)C(c1ccccc1)c1ccccc1	0.0126 µM	–
